The values that follow come from ChEMBL document CHEMBL1123758, “Thromboxane synthetase inhibitors and antihypertensive agents. 3. N-[(1H-imidazol-1-yl)alkyl]heteroaryl amides as potent enzyme inhibitors” (J Med Chem, 1987).

Active and inactive are the calls of the source.

One assay concerns the target T1, Thromboxane-A synthase (Rattus norvegicus, UniProt P49430).
T1 sequence (P49430 whole entry): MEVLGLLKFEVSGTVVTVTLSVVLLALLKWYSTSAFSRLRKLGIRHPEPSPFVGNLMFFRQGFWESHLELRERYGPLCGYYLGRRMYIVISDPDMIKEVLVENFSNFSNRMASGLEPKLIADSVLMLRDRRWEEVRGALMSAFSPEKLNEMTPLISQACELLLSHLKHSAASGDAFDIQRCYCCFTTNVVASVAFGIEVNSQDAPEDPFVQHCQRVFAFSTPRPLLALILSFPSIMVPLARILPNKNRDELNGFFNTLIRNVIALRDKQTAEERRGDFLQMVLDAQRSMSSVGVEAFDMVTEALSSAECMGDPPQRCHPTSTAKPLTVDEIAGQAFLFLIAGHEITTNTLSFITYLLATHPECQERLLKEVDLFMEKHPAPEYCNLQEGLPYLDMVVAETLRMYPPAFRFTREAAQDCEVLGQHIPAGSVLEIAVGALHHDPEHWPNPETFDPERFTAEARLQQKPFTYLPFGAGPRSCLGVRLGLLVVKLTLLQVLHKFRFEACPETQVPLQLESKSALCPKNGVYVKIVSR
Put plainly: Inhibition of thromboxane formation at a concentration of 10e -6 M.

Assay [1] concerns the target T2, Thromboxane-A synthase (Rattus norvegicus) (UniProt P49430).
T2 sequence (whole entry): T1 sequence (P49430 whole entry)
Particulars: at 100 µM.

In assay [2] the test system is Rattus norvegicus. Put plainly: Antihypertensive activity was measured in spontaneously hypertensive rats (SHR) at 100 mg/kg peroral dose (2 days); NA denotes inactive. Further details: dose 100 mg/kg. The format is functional, organism-based. A digest of the protocol:
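Male 16-week-old Okamoto SHR, mean arterial pressure about 170 mmHg. Dosed by gavage at 100 mg/kg (or less) as a suspension in 2% preboiled starch, with 0.9% NaCl loading at 25 mL/kg. A second identical dose without saline was given 24 h later. Mean arterial pressure was read at 28 h, using one to three rats. Active if ≤116 mmHg in one rat or a two-rat average ≤122 mmHg.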

The target in assay [3] is T2, Thromboxane-A synthase (Rattus norvegicus). Put plainly: Inhibition of thromboxane formation at a concentration of 10e -4 M. In outline:
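Washed SHR platelets in oxygenated Krebs phosphate buffer pH 7.4, (4.5-6.0) × 10^4 platelets/µL, with drug or vehicle, 10 min at 37 °C. Stopped on ice with citric acid. TXB2 in the supernatant was measured by direct RIA. Boiled-sample blanks were subtracted, then percent inhibition of TXB2 formation was calculated. Replicate number varies by entry.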

The subject of assay [4] is Rattus norvegicus. As to the kind of experiment: Antihypertensive activity was measured in spontaneously hypertensive rats (SHR) at 100 mg/kg peroral dose (2 days); active. The format is functional, organism-based. Set-up: dose 100 mg/kg. A digest of the protocol: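 Male Okamoto SHR, 16 weeks old, mean arterial pressure about 170 mmHg. Compound suspended in 2% preboiled starch at 50 mg/mL and given by gavage at 100 mg/kg or less with 0.9% NaCl loading (25 mL/kg). An identical dose without saline followed 24 h later. Mean arterial pressure was read 28 h after the first dose in one to three rats. Active: one rat ≤116 mmHg, or mean of two ≤122 mmHg.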

Broadly, the IC50 is the concentration that inhibits the measured activity by half. The term inhibition denotes the relative decrease from the control value, in per cent. Turning to `O=C(NCCCn1ccnc1)c1sc2ccccc2c1Cl`, the IC50 against Thromboxane-A synthase came out at 300 nM. In addition, the inhibition in assay [1] was 100%. `O=C(NCCCn1ccnc1)c1cc2ccccc2o1`: the outcome in the assay with Rattus norvegicus [2] was inactive. On Thromboxane-A synthase, this compound had an IC50 of 300 nM. The inhibition in assay [1] amounted to 97%. As for `O=C(NCCCCCCCCn1ccnc1)c1cc2cc(Cl)ccc2[nH]1`, at Thromboxane-A synthase, the IC50 came out at 27 nM. Moreover, the inhibition in assay [3] stood at 93%. For the compound `O=C(NCCCCCn1ccnc1)c1ccc(Cl)s1`, in the assay on Rattus norvegicus [2], the result was inactive. On Thromboxane-A synthase, half-maximal inhibition (IC50) was put at 200 nM. The compound further showed an inhibition in assay [1] of 100%. For the compound `O=C(NCCCCn1cncn1)c1ccco1`, the outcome in the assay on Rattus norvegicus [2] was inactive. In assay [1], this compound returned an inhibition of 22%. Compound `Cc1nccn1CCCNC(=O)c1ccc(Cl)s1` had an inhibition in assay [1] of 78%. On to `O=C(NCCCCn1ccnc1)c1cc2ccccc2[nH]1`, for which the result in the assay on Rattus norvegicus [2] was inactive. This compound showed an IC50 at Thromboxane-A synthase of 40 nM. Besides, the inhibition in assay [1] amounted to 100%. As for `O=C(NCCCn1ccnc1)c1ccc(Br)o1`, the result in the assay with Rattus norvegicus [2] was inactive. In addition, the inhibition in assay [1] was determined as 82%. As to `O=C(NCCCCCCn1ccnc1)c1ccc(Cl)s1`, the result with Rattus norvegicus [2] was inactive. The same compound yielded an IC50 against Thromboxane-A synthase of 200 nM. This compound also returned an inhibition in assay [1] of 100%. Regarding `Cc1nccn1CCCNC(=O)c1cc2ccccc2n1C`, the result in the assay on Rattus norvegicus [2] was inactive. The compound also had an inhibition in assay [1] of 56%.

Regarding `O=C(NCCCCCn1ccnc1)c1cc2cc(Cl)ccc2[nH]1`, the IC50 at Thromboxane-A synthase stood at 7 nM. The same compound gave an inhibition in assay [1] of 100%. In the case of `Cc1cn(CCCNC(=O)c2cc3ccccc3[nH]2)cn1`, in the assay on Rattus norvegicus [2], the outcome was inactive. In assay [1], the inhibition was determined as 100%.

On to `O=C(NCCCCn1ccnc1)c1cccs1`, for which, on Thromboxane-A synthase, the midpoint of inhibition, the IC50, lay at 3000 nM. This compound returned an inhibition in assay [1] of 95%.

In the case of `O=C(NCCCn1ccnc1)c1cc2cc(Cl)ccc2[nH]1`, the outcome with Rattus norvegicus [2] was inactive. Besides, the inhibition in assay [1] turned out to be 95%. Compound `CC(CCNC(=O)c1ccc(Cl)s1)n1ccnc1` (stereo unspecified) had an IC50 at Thromboxane-A synthase of 2000 nM. Also, in assay [1], the inhibition turned out to be 100%. For `Cc1nccn1CCCNC(=O)c1ccc(Cl)nc1`, in assay [3], the inhibition is 44%. On Thromboxane-A synthase, `O=C(NCCCCCCCCn1ccnc1)c1ccc(Cl)s1` registered a half-maximal inhibitory concentration (IC50) of 70 nM. In assay [3], the inhibition turned out to be 96%. For the compound `O=C(NCCCn1ccnc1)c1ccc(Cl)nc1`, in assay [3], the inhibition is 87%. For `O=C(NCCCn1ccnc1)c1cccs1`, in the assay on Rattus norvegicus [2], the result was inactive. Also, the inhibition in assay [1] was 93%.

In the case of `CC(CCNC(=O)c1cc2cc(Cl)ccc2[nH]1)n1ccnc1` (stereo unspecified), at Thromboxane-A synthase, inhibition was half-maximal at 50 nM (IC50). In assay [1], the inhibition was 98%.

`O=C(NCCCCCn1cncn1)c1ccc(Cl)s1`: the outcome in the assay with Rattus norvegicus [2] was inactive. The same compound returned an inhibition in assay [1] of 100%.

Take `O=C(NCCCn1ccnc1)c1cccnc1Cl`: in assay [3], the inhibition is 64%. `O=C(NCCCCn1ccnc1)c1ccc(Cl)nc1` gave an IC50 at Thromboxane-A synthase of 8000 nM. Also, the inhibition in assay [3] stood at 94%. `O=C(NC/C=C/Cn1ccnc1)c1ccc(Cl)s1`: the result in the assay with Rattus norvegicus [2] was inactive. In assay [1], this compound registered an inhibition of 100%. `O=C(NCCCCn1ccnc1)c1ccc(Cl)s1`: the IC50 against Thromboxane-A synthase is 200 nM. In assay [1], this compound returned an inhibition of 99%.

In the case of `O=C(NCCCCn1ccnc1)c1ccco1`, the outcome in the assay with Rattus norvegicus [2] was inactive. Further, the inhibition in assay [1] stood at 87%. With `O=C(NCCCn1ccnc1)c1ccc(Cl)s1`, at Thromboxane-A synthase, the IC50 was 600 nM. In assay [1], this compound showed an inhibition of 95%. On to `O=C(NCCCn1cnc(-c2ccccc2)c1)c1ccc(Cl)s1`, for which, in the assay with Rattus norvegicus [2], the result was inactive. This compound had an inhibition in assay [1] of 70%. With `Cc1cn(CCCNC(=O)c2cc3ccccc3n2C)cn1`, in the assay with Rattus norvegicus [2], the outcome was inactive. The compound also yielded an inhibition in assay [1] of 85%.

As to `O=C(NCCCCn1cncn1)c1ccc(Cl)s1`, the result in the assay on Rattus norvegicus [2] was inactive. Further, the inhibition in assay [1] was 83%. Taken in the same sequence, the figures for `Cc1cn(CCCNC(=O)c2ccc(Cl)s2)cn1` were “inactive” and 95%.

Take `O=C(NCCCn1ccnc1)c1cc2cc(Cl)ccc2s1`: the result in the assay with Rattus norvegicus [2] was inactive. On Thromboxane-A synthase, this compound displayed a concentration for half-maximal inhibition (IC50) of 100 nM. The compound also yielded an inhibition in assay [1] of 100%. Turning to `O=C(NCCCn1ccnc1)c1cccnc1`, in the assay on Rattus norvegicus [2], the result was inactive. Further, the inhibition in assay [1] came out at 83%. The compound `Cc1cn(CCCNC(=O)c2ccc(Cl)nc2)cn1` yielded an inhibition in assay [3] of 86%.

Consider `Cn1c(C(=O)NCCCn2ccnc2)cc2ccccc21`, for which the outcome in the assay on Rattus norvegicus [2] was inactive. The compound further gave an inhibition in assay [1] of 89%. `CC(CNC(=O)c1cc2cc(Cl)ccc2[nH]1)Cn1ccnc1` (stereo unspecified) yielded an inhibition in assay [1] of 100%.

For the compound `O=C(NCCCn1cncn1)c1cccs1`, the result in the assay on Rattus norvegicus [2] was inactive. The compound further had an inhibition in assay [1] of 30%. For the compound `O=C(NCCCn1cncn1)c1ccc(Cl)s1`, the outcome in the assay with Rattus norvegicus [2] was inactive. The inhibition in assay [1] was 64%. Taken in the same sequence, the figures for `O=C(NCCCn1ccnc1)c1sc2cc(F)ccc2c1Cl` were “inactive” and 96%. Regarding `CC(CCNC(=O)c1ccc(Cl)nc1)n1ccnc1` (stereo unspecified), at Thromboxane-A synthase, the IC50 was determined as 3000 nM. The compound also showed an inhibition in assay [3] of 98%. With `O=C(NCCCn1ccnc1)c1cc(Br)c(Br)s1`, the outcome in the assay with Rattus norvegicus [2] was inactive. At Thromboxane-A synthase, this compound had an IC50 of 400 nM. The same compound showed an inhibition in assay [1] of 100%. `O=C(NCCCCn1ccnc1)c1sc2ccccc2c1Cl`: in the assay with Rattus norvegicus [2], the result was inactive. The inhibition in assay [1] was 91%. Taken in the same sequence, the figures for `O=C(NCCCn1cncn1)c1cc2ccccc2o1` were “inactive” and 84%. Turning to `O=C(NCCCCn1ccnc1)c1cc2cc(Cl)ccc2[nH]1`, the inhibition in assay [1] came out at 100%. Consider `CC(CNC(=O)c1ccc(Cl)nc1)Cn1ccnc1` (stereo unspecified), for which, in assay [3], the inhibition was found to be 98%.

Take `O=C(NCCCn1ccnc1)c1ccco1`: the result in the assay on Rattus norvegicus [2] was inactive. This compound also yielded an inhibition in assay [1] of 97%. In turn, `O=C(NCCCn1ccnc1)c1cc2ccccc2[nH]1` gave an inhibition in assay [1] of 94%.

`O=C(NCCCCCn1ccnc1)c1ccc(Cl)nc1`: on Thromboxane-A synthase, it took 3000 nM to reach half-maximal inhibition (IC50). Further, the inhibition in assay [3] amounted to 100%. With `Cc1cn(CCCNC(=O)c2cc3cc(Cl)ccc3[nH]2)cn1`, the result in the assay on Rattus norvegicus [2] was inactive. In addition, the inhibition in assay [1] is 100%. Taken in the same sequence, the figures for `COc1ccc2[nH]c(C(=O)NCCCn3ccnc3)cc2c1` were “inactive” and 96%. The corresponding values for `Cc1ccc2c(Cl)c(C(=O)NCCCn3ccnc3)sc2c1` are “inactive” and 96%.

Take `O=C(NCCCn1ccnc1)c1ccc([N+](=O)[O-])o1`: the result in the assay with Rattus norvegicus [4] was Active. Besides, the inhibition in assay [1] was 64%. On to `Cc1ccc(C(=O)NCCCn2ccnc2)s1`, for which, in the assay on Rattus norvegicus [2], the result was inactive. The compound also had an IC50 against Thromboxane-A synthase of 1300 nM. In assay [1], this compound showed an inhibition of 96%.

For `O=C(NCCn1ccnc1)c1ccco1`, in assay [1], the inhibition came to 65%. The same measure, in the same setting: the value for `O=C(NCCn1ccnc1)c1sc2ccccc2c1Cl` was 70%.
